SIAE primary = human SIAE inhibitors, primary screen, biochemical, fluorescence polarization, FP-Rh probe, 1536-well HTS. SIAE FP-Rh probe binding. AID 1053197, 2014. Sialate O-acetylesterase (Homo sapiens), Q9HAT2. actives 0.69% (n = 370,000). inhibition, % at 9.66 µM;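 active means inhibition above a cutoff: mean of compounds within the control limits plus 3 SD of those, cut at about 17% in these data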;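 further: 0% = plate median of compound wells and 100% = probe without SIAE protein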
PRMT1 FP inh = PRMT1 methyltransferase inhibitors, primary screen, biochemical, fluorescence polarization. inhibition, % at 2.79 µM. actives 1.3% (n = 370,000). recombinant PRMT1, activity-based probe fluorescence polarization. AID 652257, 2013;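 active means inhibition above about 21% made by adding two undisclosed values, limit read from the data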
TCR-CD3 inh = inhibitors of human TCR-CD3 interaction, primary screen, biochemical, fluorescence, TAMRA-labeled TCR probe | T-cell receptor (TCR) | inhibition, % at 9.4 µM | actives 0.37% (n = 360,000);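 further: recombinant mutant TCR 2C K166C tagged with TAMRA read by polarization; 0% = receptor in buffer alone and 100% = receptor with positive control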
HTRA1 inh = HTRA1 serine protease inhibitors, primary screen, biochemical, fluorescence polarization, HTS. Q92743. recombinant HTRA1, FP-rhodamine activity-based probe. inhibition, % at 5.96 µM. actives 0.5% (n = 340,000); in the data active means inhibition above about 36%;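 further: 0% = enzyme with DMSO and 100% = wells lacking enzyme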
Target sequence (Q92743 whole entry, looked up): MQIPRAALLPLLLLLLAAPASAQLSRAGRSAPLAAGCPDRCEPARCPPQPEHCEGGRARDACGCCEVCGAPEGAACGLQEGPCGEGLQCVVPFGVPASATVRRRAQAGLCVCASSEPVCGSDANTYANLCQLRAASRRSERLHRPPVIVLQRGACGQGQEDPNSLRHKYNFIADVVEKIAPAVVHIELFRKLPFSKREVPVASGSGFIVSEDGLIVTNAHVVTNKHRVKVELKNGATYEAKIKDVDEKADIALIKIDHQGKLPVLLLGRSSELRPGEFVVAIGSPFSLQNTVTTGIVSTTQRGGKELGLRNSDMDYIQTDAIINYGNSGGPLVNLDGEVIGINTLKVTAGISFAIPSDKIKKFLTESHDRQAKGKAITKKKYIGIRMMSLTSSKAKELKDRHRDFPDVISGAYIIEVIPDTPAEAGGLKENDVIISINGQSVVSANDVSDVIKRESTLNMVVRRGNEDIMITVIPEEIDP
ABHD4 inh = ABHD4 inhibitors, primary screen, biochemical, fluorescence polarization, mouse | (Lyso)-N-acylphosphatidylethanolamine lipase (Mus musculus), Q8VD66 | purified mABHD4, FP-Rh probe fluorescence polarization | inhibition, % at 8.92 µM | actives 0.54% (n = 370,000) | AID 720543, 2013;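 active means inhibition exceeding the mean over every tested compound plus 3 SD, cut at about 30% in these data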;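 further: 0% = plate median of compound wells and 100% = S159A mutant with DMSO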
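Assay system: mABHD4 protein; medium: HEPES pH 7.0, NaCl, Pluronic buffer; dosing: 8.92 µM, single dose; schedule: 45 min + 60 min at 25 °C; signal: FP readout, ex 525 nm / em 598 nm; read-out: normalized percent inhibition of probe labeling; repeats: single replicate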
HTRA1 conf = HTRA1 protease inhibitors, retest, confirmation, biochemical, fluorescence polarization. inhibition, % at 5.96 µM. AID 540248, 2011. shares compounds with HTRA1 inh. actives 66% (n = 1,600). recombinant HTRA1, FP-rhodamine activity-based probe;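 active means mean inhibition over three repeats above a set limit taken from the earlier primary screen, cut at about 37% in these data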;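 further: 0% = HTRA1 with DMSO and 100% = wells lacking HTRA1; inhibitors block probe binding so polarization drops and inhibition rises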
BSA TAMRA ctr = compounds interfering with TAMRA-BSA probe, counter-screen for TCR-CD3 interaction inhibitor project, biochemical, fluorescence, TAMRA-labeled BSA; shares compounds with TCR-CD3 inh; TAMRA-labeled BSA probe fluorescence counterscreen; inhibition, % at 9.4 µM; actives 10% (n = 1,200); AID 652035, 2013; in the data active means inhibition above about 23%;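 further: 0% = buffer low control and 100% = reference high control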
TCR-CD3 conf = TCR-CD3 interaction inhibitors, retest, confirmation, biochemical, fluorescence, TAMRA-labeled TCR probe; shares compounds with TCR-CD3 inh; TAMRA-labeled TCR probe fluorescence binding assay; inhibition, % at 9.4 µM; actives 48% (n = 1,200); AID 652036, 2013
PRMT1 confirm = PRMT1 methyltransferase inhibitors, confirmation, biochemical, fluorescence polarization, triplicate; recombinant His-PRMT1, activity-based probe fluorescence polarization; actives 42% (n = 3,300); shares compounds with PRMT1 FP inh; inhibition, % at 2.79 µM;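 active means mean inhibition across replicates above the hit cutoff derived for the earlier primary screen, cut at about 22% in these data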
ABHD4 confirm = ABHD4 inhibitors, retest, confirmation, biochemical, fluorescence polarization, mouse; shares compounds with ABHD4 inh; purified mABHD4, FP-Rh probe fluorescence polarization; inhibition, % at 8.92 µM; actives 55% (n = 1,800); AID 720658, 2013;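 active means mean inhibition across replicates above the hit cutoff set in the primary screen, cut at about 30% in these data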;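 further: 0% = wild-type ABHD4 with DMSO and 100% = catalytically dead S159A mutant with DMSO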
Starred values were filed as active, the others as inactive; nt = not tested or not shown; + = active, no number. Only some compounds are listed: those with a hit (about 2.5% of all), similar ones and a draw of the others. Unless noted, no stated cut-off is given here; in the data, active means inhibition above about 19%; inactive means the rest.

SMILES | SIAE primary | PRMT1 FP inh | TCR-CD3 inh | HTRA1 inh | ABHD4 inh | HTRA1 conf | ABHD4 confirm | others
O=[N+]([O-])c1ccc(N=Nc2c(Cl)cc(O)cc2Cl)cc1 | 26* | 1 | 0 | 67* | 77* | 73* | 85*
Cc1cccc(Nc2nc(-c3ccc(O)c(O)c3)cs2)n1 | 4 | 1 | -1 | 60* | 34* | 59* | 57*
N#C/C(=C\c1ccc(O)c(O)c1)C(=O)NCCCc1ccccc1 | 14 | 1 | 2 | 66* | 34* | 77* | 52*
Cc1[nH]n2c(=O)cc(-c3ccc([N+](=O)[O-])cc3)nc2c1-c1ccccc1 | 10 | -2 | 4 | 40* | 48* | 87* | 72*
CCCC(=O)C1=C(c2ccccc2)C(C#N)(C#N)C(C#N)=C1N | 13 | 18 | 1 | 38* | 38* | 55* | 22
COc1ccc(NC2CCCN(C(=O)CCC(=O)c3ccc(F)cc3)C2)cc1 (stereo not given) | 6 | 6 | 0 | 1 | 0 | nt | nt
Cc1oc2c(O)c(O)ccc2c(=O)c1-c1ccccc1 | 7 | 19 | 8 | 52* | 41* | 41* | 16
O=C(O)COc1ccccc1/C=N/Nc1ccc(S(=O)(=O)Nc2ccc(Cl)cc2)cc1[N+](=O)[O-] | 11 | 5 | 1 | 54* | 63* | 88* | 79*
COCCN(CCOC)C(=O)[C@@H](Cc1ccccc1)NC(=O)[C@H]1O[C@@H](n2ccc(N)nc2=O)[C@H](O)[C@@H]1O | 5 | -1 | -3 | nt | -5 | nt | nt
NCCSC1CC(=O)N(c2ccc(F)cc2)C1=O (stereo not given) | 0 | 19 | 1 | 0 | 2 | nt | nt
Cc1cccc(NC(=S)NCc2ccc3c(c2)cc(C)n3C)c1C | 4 | 8 | -9 | 50* | 30* | -1 | -16
Cc1cc(Cl)ccc1C(O)c1ncc(-c2cccc3ccccc23)[nH]1 (stereo not given) | -2 | -1 | -5 | nt | -4 | nt | nt
COc1ccc(Cl)cc1S(=O)(=O)Nc1ccc2c(c1)n(C)c(=O)n2C | 8 | 0 | 2 | -2 | -1 | nt | nt
CC/C(=N\Nc1ccnc2cc(Cl)ccc12)c1ccc(O)cc1 | 8 | 12 | 4 | 5 | 0 | nt | nt
Cc1cccc(C)c1NC(=O)C(c1ccncc1)n1c(=O)c(-c2cc3ccccc3[nH]2)nc2ccccc21 (stereo not given) | -6 | 4 | -3 | nt | 0 | nt | nt
O=[N+]([O-])c1cc(C(F)(F)F)cc([N+](=O)[O-])c1NN=C1CCCCC1 | 12 | 18 | 10 | 42* | 37* | 1 | 22
CCOC(=O)c1ccccc1NC(=O)COC(=O)CSc1ccccc1 | 6 | -4 | -3 | -9 | -6 | nt | nt
CCN(CC)c1ccc(N=C2C(=O)Nc3ccccc32)cc1 | 15 | 30* | -5 | 63* | 46* | 44* | 51*
O=C(O)CCc1ccc(-c2cccs2)o1 | nt | nt | nt | 2 | nt | nt | nt
O=C(Nc1ccccc1[N+](=O)[O-])C1COc2ccccc2O1 (stereo not given) | -1 | 3 | -2 | 2 | 1 | nt | nt
O=C(/C=C/c1ccc(O)c(O)c1)c1ccccc1O | -10 | 6 | 7 | 60* | 36* | 68* | 27
CNc1ccc(Br)cc(C(=O)/C=C/c2ccc3c(c2)OCO3)c1=O | 11 | 25* | 18 | 44* | 40* | 13 | 44*
COc1cccc(/C=N/NC(=O)c2oc3nc(-c4ccccc4)cc(-c4ccco4)c3c2N)c1 | 7 | 2 | 3 | 8 | 9 | nt | nt
Oc1ccc(/C=N/Nc2cc(N3CCCC3)nc(N3CCCC3)n2)cc1O | 22* | 5 | 33* | 58* | 35* | 140* | 40*
CCCCCCCCCCOC(=O)Cn1c(COc2cccc(C)c2)[n+](C)c2ccccc21 | 2 | -2 | 2 | 38* | 32* | 33 | 38*
SMILES | SIAE primary | PRMT1 FP inh | TCR-CD3 inh | HTRA1 inh | ABHD4 inh | HTRA1 conf | ABHD4 confirm | others
Cc1cc(SCC(=O)c2ccc(O)c(O)c2)nc2ccccc12 | 16 | 24* | 29* | 54* | 39* | 69* | 20 | BSA TAMRA ctr=-11;TCR-CD3 conf=24*
COc1ccc(C2=NNC(=O)C2(C)Br)cc1 (stereo not given) | 3 | 4 | -5 | -6 | 2 | nt | nt
O=c1ccc2[n+]([O-])c3ccc(O)cc3oc-2c1 | nt | 119* | nt | 141* | + | + | + | PRMT1 confirm=69*
CCOC(=O)CNC(=O)CSc1ncnc2c1nnn2-c1ccc(F)cc1 | -2 | 6 | -10 | 6 | -13 | nt | nt
Cc1ccc(CSCC(=O)NCc2cccs2)cc1 | 5 | 1 | 5 | 1 | 2 | nt | nt
Oc1ccc(/C=N/Nc2ccnc3cc(Cl)ccc23)cc1O | 14 | -5 | 10 | 42* | 35* | 72* | 63*
Clc1ccccc1C1Nc2cccc3cccc(c23)N1 | 14 | 19 | 1 | 48* | 48* | 28 | 36*
CN(C)c1ccc(C=c2c3cc([N+](=O)[O-])ccc3n3c2cc(-c2ccccc2)[n+]3C)cc1 | 15 | 12 | 57* | 92* | 78* | 41* | 28
N#Cc1c(N)nc2c3c(sc(=N)c2c1N)NC(=O)CC3c1c(F)cccc1Cl (stereo not given) | 0 | 1 | 10 | 63* | 35* | 25 | 17

Assay outcomes as filed in PubChem BioAssay.
